Results as given in the RNAGym collection of RNA variant scans (doi:10.1126/science.aae0568).
This sample holds only a part of the variants without activity.

B1: tRNA (parent)
chain: GUUCCGUUGGCGUAAUGGUAACGCGUCUCCCUCCUAAGGAGAAGACUGCGGGUUCGAGUCCCGUACGGAACG

Variants of: B1
Experiment: yeast fitness relative to wild type (ratio to wild type); higher = fitter; tRNA-Arg(CCU), competitive growth, 37 C, YPD
Outline: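 Genotype frequency changes were the basis for Darwinian fitness relative to wild type. The frequencies came from 100-nucleotide paired-end sequencing of gene amplicons from the start population and each end population of pooled yeast strains with tRNA-Arg(CCU) gene variants at the native locus. Competition ran in YPD at 37°C for 24 hours in six replicates, genotypes needed ≥ 100 starting reads, and estimates < 0.5 were set to 0.5.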

Yeast fitness, 0.674:
U8C A15G G50A

Yeast fitness, 0.559:
U8A U16A G23A C34U G39A G58C

Yeast fitness, 0.671:
U8A U19C G48C U59A C66U

Yeast fitness, 0.537:
U8C C29A C34G A36G A40C U47A C62G G68A

Yeast fitness, 1.02:
U8C A40C

Yeast fitness, 0.59:
U8C A14G A70U

Yeast fitness, 0.726:
U8C C22G C49U

Yeast fitness, 0.579:
U8C A36U G38A A65C

Yeast fitness, 0.779:
U8A C49U

Yeast fitness, 0.553:
U8C A21U C27U G38C C61G

Yeast fitness, 0.577:
U8C A36C

Yeast fitness, 0.539:
U8A G23C G56A

Yeast fitness, 0.555:
U8A G39C

Yeast fitness, 0.775:
U8A C66U

Yeast fitness, 0.628:
U8C A15G C61U

Yeast fitness, 0.533:
U8C C30U A57G

Yeast fitness, 0.657:
U8A C46A

Yeast fitness, 0.576:
U8C C24G

Yeast fitness, 0.525:
U8A U16G C31U C34A A37U G41C

Yeast fitness, 0.597:
U8A G63A

Yeast fitness, 0.731:
U8C C30A G48A

Yeast fitness, 0.526:
U8C A42G C61U

Yeast fitness, 0.945:
U8C C24U

Yeast fitness, 0.54:
U8C A20U A21U U26G C31A A45U

Yeast fitness, 0.53:
U8A G12A C62A

Yeast fitness, 0.761:
U8A U26A C29A A65C

Yeast fitness, 0.507:
U8C A42U A43G

Yeast fitness, 0.631:
U8A C31U

Yeast fitness, 0.747:
U8A U13C

Yeast fitness, 0.582:
U8A C66G

Yeast fitness, 0.738:
U8C C27U A70G

Yeast fitness, 0.69:
U8A G38A G48C G67A

Yeast fitness, ≤ 0.5:
U8A G10C C34U C61U U64G
U8A U47G G56A
U8C C31A A42G A57U U59A
U8C A45C C62G A65C
U8A C30U G58C
U8A G38A U54A
U8C A14C C31U
U8C C30U C31A C33G A42G C60A
U8C C11A A42G A43U C46U C62U
U8C C30A C46G U54A U64A G68A
U8C C27G A42C C62G
U8C A36U G38A A45U C49U C61G
U8C C27G C30G C46U C49G
U8A G18C
U8A G48C A70G
U8C C27U C49U G52A C60A
U8A G18C C24A C27U U32C U54G C55U
U8A G23A C30U U35C
U8A U35G
U8A C30U A42G A57C
U8A G18A G25A C33U G51A G56A C66U
U8C A37G G39C
U8C A36C G67C
U8C A15U C22G C31U A57C U64A G68A
U8C C24G G50A
U8A G12C G17A C33U A40G G41C
U8C C11G G25A C60A C62U G68C
U8A G12A A45C
U8A G18C C27U C46A G50A C62U
U8A G23C
U8C C22A C46A A65U
U8A U32A G52A G56C
U8A C33U
U8A G18C G25C A45U C49G
U8C A15G G25A C49U A65U
U8C A21U C24U U32A C55G
U8A U19G C22U
U8A U32G A37G U54G G56A
U8C C22A A36C G63C
U8A U64A A65C G68A
U8A U19C A21C G39C C61U
U8A U16A C27G C31A U59C C61U
U8A G10A G38C
U8C C27U A36C G39C G48C G63U A70U
U8C C22A A36C G63C G67A
U8C C29U A43G C66U
U8C A21U U32A C55G U59C
U8C C24G G38C A57U
U8C C24G G67U
U8C A15C C34U A37G A40U
U8A G18A C30A U32A U35G C55U G67A
U8C C11A G25C U28A A40U
U8A G18C C27U G51C C55A C62U A65U G68A A69U
U8C A14C G50A A57C
U8A G18A A69C
U8C A14G C49U C61U
U8C C31A G52C A65U
U8C C11U G23A C31U A45C G48A G67A
U8A U28C U47A
U8C C22G U28A C33G A57C
U8A G10C G12C C34G G67U
U8A G56A G67C
U8C A14U C34G C46A C62U A69C
U8C A21G C33U A36G A43U A65U A70G
U8C C24G U26C
U8C C27A G52A
U8A C33U A36U A70G
U8C A20U C30G A37G G44A
U8A G10C G12C C34G C61G
U8A G18C G25C C60U U64A
U8C A14G G23U A65C
U8A U26C G39C A43G
U8C C30G C49A G67A G68A
U8C C22A C29G G44A U64G
U8A G18A G52A U59A G67C
U8A G23C G56U A65U
U8C A42U G63A A70G
U8A U16A C27G U59C C61U
U8C C30G A69C
U8C C22A G39A U47A
U8C A20C G38A U53A
U8A G52A G56U
U8C C30G U53C C60A C61A C66G
U8A G9A C24U U53C C60G
U8C A37G G38C
U8C A20C C22A C24U
U8C A40C A65C G68C
U8C C22G A37G C60A A70G
U8A U19C A21C G39C
U8C C24G G25A A43G
U8A C34U A65U
U8A U28C C61A G67C
U8C C11A A15C C49U A57G C61U
U8A U26G C29A C46U G58A G63A
U8C C22A C33G G39C U54C
U8C C27U C66U A69U
U8C C11G A69U
U8C A14C A43G
U8C A43C C49G A57G
U8A G18A C30G U32A U35G G67A
U8A C34U A36G A45U U64A
U8C C11G G18C C49A A70C
U8A G23A A36G
U8A G44C C66U
U8A G12A C33U A37G C62A
U8A U13A A15U C46G A69U
U8A U19C C31A U35G A43G U47C G52U G67A
U8A G25A G48C C62A
U8C C29U U35G
U8A G25A C33G A42G G50A
U8A U35A A36G A57C
U8A U26G C46G
U8C C30G C31G U64G C66U
U8A U13A A14C U16A
U8A C31U U59A

Yeast fitness, 0.571:
U8C C30G C33G A70U

Yeast fitness, 0.505:
U8A G18C A36U C66U

Yeast fitness, 0.877:
U8C A40G

Yeast fitness, 0.666:
U8A C46A U54C

Yeast fitness, 0.765:
U8C A45C A69U

Yeast fitness, 0.701:
U8A G9C A57C

Yeast fitness, 0.903:
U8C A40U

Yeast fitness, 0.849:
U8C A15U

Yeast fitness, 0.534:
U8A G51C

Yeast fitness, 1.03:
U8C A21G

Yeast fitness, 0.551:
U8A G9A U19G C24G

Yeast fitness, 0.527:
U8A G18A C30A U32A U35G G67A

Yeast fitness, 0.64:
U8A U35A G44C A45U

Yeast fitness, 0.627:
U8C A21U C34A A40C

Yeast fitness, 0.74:
U8C A43G A70C

Yeast fitness, 0.935:
U8C C22G

Yeast fitness, 0.532:
U8C A20C G56A C61U

Yeast fitness, 0.711:
U8C A20G C27U C30U A42G C60A

Yeast fitness, 0.995:
U8C A42G

Yeast fitness, 0.618:
U8A G58A G67U
